Measured values taken from ChEMBL document CHEMBL2375359, “Synthesis and antibacterial evaluation of novel pleuromutilin derivatives” (2013).
Values after ≈ are worked out from the molar mass of the structure shown.

Experiments:
Format in all cases: functional
Escherichia coli [1] = assay: Antibacterial activity against Escherichia coli at 80 ug/ml after 24 hrs by Oxford cup assay; conditions: read-out: IZ
Summary of the method: (§1)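 Oxford cup diffusion with clinical isolates. Inoculum made in 0.9% saline to a McFarland standard and spread evenly on nutrient agar. Compound solutions, prepared as for the agar dilution test, were added at the stated concentration to Oxford cups set equidistant on the agar surface. Inhibition zones were measured after 24 h at 37 °C.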

Streptococcus agalactiae [2] = assay: Antibacterial activity against Streptococcus agalactiae at 160 ug/ml after 24 hrs by Oxford cup assay; conditions: read-out: IZ; summary of the method: as §1
[3] = system: Staphylococcus epidermidis; assay: Antibacterial activity against methicillin-resistant Staphylococcus epidermidis after 48 hrs by agar dilution method
Summary of the method: (§2)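 Agar dilution per NCCLS: 2-fold serial dilutions incorporated into hot Mueller-Hinton agar. Clinical isolates grown from blood slants, suspended in sterile 0.90% NaCl to about 10⁵–10⁶ cfu/mL, spotted onto plates. Incubation 36.5 °C, 48 h. MIC taken as the lowest concentration giving complete growth inhibition. Run in triplicate at pH 7.40.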

Escherichia coli [4] = assay: Antibacterial activity against Escherichia coli after 48 hrs by agar dilution method
Summary of the method: (§3)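 Agar dilution per NCCLS on clinical isolates. 2-fold serial dilutions of compound (2 mL) mixed into 18 mL hot Mueller-Hinton agar. Inoculum from blood slants, adjusted to approx. 10⁵–10⁶ cfu/mL in sterile 0.90% NaCl, then spotted onto the plates. Incubated 36.5 °C, 48 h. MIC is the lowest concentration giving complete growth inhibition. Run in triplicate at pH 7.40.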

Staphylococcus aureus [5] = assay: Antibacterial activity against methicillin-resistant Staphylococcus aureus at 320 ug/ml after 24 hrs by Oxford cup assay; conditions: read-out: IZ
Summary of the method: (§4)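 Oxford cup diffusion: clinical isolate inoculum in 0.9% saline set by McFarland standard, spread evenly on nutrient agar. Cups placed equidistant on the surface and filled with compound solutions prepared as for the agar dilution test, at several concentrations. Inhibition zone measured after 24 h at 37 °C.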

Escherichia coli [6] = assay: Antibacterial activity against Escherichia coli at 320 ug/ml after 24 hrs by Oxford cup assay; conditions: read-out: IZ; summary of the method: as §1
[7] = system: Staphylococcus epidermidis; assay: Antibacterial activity against methicillin-resistant Staphylococcus epidermidis at 160 ug/ml after 24 hrs by Oxford cup assay; conditions: read-out: IZ; summary of the method: as §4
Staphylococcus aureus [8] = assay: Antibacterial activity against methicillin-resistant Staphylococcus aureus at 80 ug/ml after 24 hrs by Oxford cup assay; conditions: read-out: IZ; summary of the method: as §4
[9] = system: Staphylococcus epidermidis; assay: Antibacterial activity against methicillin-resistant Staphylococcus epidermidis at 320 ug/ml after 24 hrs by Oxford cup assay; conditions: read-out: IZ; summary of the method: as §4
Staphylococcus aureus [10] = assay: Antibacterial activity against methicillin-resistant Staphylococcus aureus after 48 hrs by agar dilution method; summary of the method: as §2
Streptococcus agalactiae [11] = assay: Antibacterial activity against Streptococcus agalactiae after 48 hrs by agar dilution method; summary of the method: as §3
Streptococcus agalactiae [12] = assay: Antibacterial activity against Streptococcus agalactiae at 320 ug/ml after 24 hrs by Oxford cup assay; conditions: read-out: IZ; summary of the method: as §1
[13] = system: Staphylococcus epidermidis; assay: Antibacterial activity against methicillin-resistant Staphylococcus epidermidis at 80 ug/ml after 24 hrs by Oxford cup assay; conditions: read-out: IZ; summary of the method: as §4
Staphylococcus aureus [14] = assay: Antibacterial activity against methicillin-resistant Staphylococcus aureus at 160 ug/ml after 24 hrs by Oxford cup assay; conditions: read-out: IZ; summary of the method: as §4
Streptococcus agalactiae [15] = assay: Antibacterial activity against Streptococcus agalactiae at 80 ug/ml after 24 hrs by Oxford cup assay; conditions: read-out: IZ; summary of the method: as §1
Escherichia coli [16] = assay: Antibacterial activity against Escherichia coli at 160 ug/ml after 24 hrs by Oxford cup assay; conditions: read-out: IZ; summary of the method: as §1

Row | SMILES | zone of inhibition at 80 µg/mL (Escherichia coli [1]) [mm] | zone of inhibition at 160 µg/mL (Streptococcus agalactiae [2]) [mm] | MIC [3] [µg/mL] | MIC (Escherichia coli [4]) [µg/mL] | zone of inhibition at 320 µg/mL (Staphylococcus aureus [5]) [mm] | zone of inhibition at 320 µg/mL (Escherichia coli [6]) [mm] | zone of inhibition at 160 µg/mL [7] [mm] | zone of inhibition at 80 µg/mL (Staphylococcus aureus [8]) [mm] | zone of inhibition at 320 µg/mL [9] [mm] | MIC (Staphylococcus aureus [10]) [µg/mL] | MIC (Streptococcus agalactiae [11]) [µg/mL] | zone of inhibition at 320 µg/mL (Streptococcus agalactiae [12]) [mm] | zone of inhibition at 80 µg/mL [13] [mm] | zone of inhibition at 160 µg/mL (Staphylococcus aureus [14]) [mm] | zone of inhibition at 80 µg/mL (Streptococcus agalactiae [15]) [mm] | zone of inhibition at 160 µg/mL (Escherichia coli [16]) [mm]
1 | C=C[C@]1(C)C[C@@H](OC(=O)CSC(C)(C)CNC(=O)[C@H](N)c2ccccc2)[C@]2(C)[C@H](C)CC[C@]3(CCC(=O)[C@H]32)[C@@H](C)[C@@H]1O | 9.2 | 10.6 | 16 (≈ 26.7 µM) | 8 (≈ 13.4 µM) | 10.2 | 10.8 | 10 | 9.41 | 10.8 | 2 (≈ 3.34 µM) | 16 (≈ 26.7 µM) | 11 | 10.9 | 9.98 | 10.1 | 11.3
2 | C=C[C@]1(C)C[C@@H](OC(=O)CSC(C)(C)CNC(=O)[C@@H](N)c2ccccc2)[C@]2(C)[C@H](C)CC[C@]3(CCC(=O)[C@H]32)[C@@H](C)[C@@H]1O | 10 | 10.4 | 4 (≈ 6.68 µM) | 4 (≈ 6.68 µM) | 10.3 | 10.7 | 10.6 | 9.82 | 11.2 | 0.25 (≈ 0.417 µM) | 8 (≈ 13.4 µM) | 11.2 | 10.3 | 10.1 | 10.7 | 9.89
3 | C=C[C@]1(C)C[C@@H](OC(=O)CSC(C)(C)CNC(=O)c2cc3ccccc3[nH]2)[C@]2(C)[C@H](C)CC[C@]3(CCC(=O)[C@H]32)[C@@H](C)[C@@H]1O | 8.87 | 9.62 | 16 (≈ 26.3 µM) | 16 (≈ 26.3 µM) | 8.52 | 10.8 | 8.84 | 9.05 | 9 | 2 (≈ 3.28 µM) | 8 (≈ 13.1 µM) | 9.25 | 10.3 | 8.77 | 9.31 | 9.52
4 | C=C[C@]1(C)C[C@@H](OC(=O)CSC(C)(C)CNC(=O)OCC(C)C)[C@]2(C)[C@H](C)CC[C@]3(CCC(=O)[C@H]32)[C@@H](C)[C@@H]1O | 9.91 | 9.01 | 8 (≈ 14.1 µM) | 16 (≈ 28.3 µM) | 10.9 | 10.3 | 11 | 9.64 | 11.1 | 2 (≈ 3.53 µM) | 4 (≈ 7.07 µM) | 10.2 | 10.6 | 9.56 | 9.85 | 9.55
5 | C=C[C@]1(C)C[C@@H](OC(=O)CSC(C)(C)CNC(=O)OCc2ccccc2)[C@]2(C)[C@H](C)CC[C@]3(CCC(=O)[C@H]32)[C@@H](C)[C@@H]1O | 11.7 | 10.6 | 32 (≈ 53.3 µM) | 32 (≈ 53.3 µM) | 12.7 | 14.7 | 10.2 | 10.4 | 11 | 4 (≈ 6.67 µM) | 16 (≈ 26.7 µM) | 11.5 | 11 | 11.5 | 10.7 | 15.3
6 | C=C[C@]1(C)C[C@@H](OC(=O)CSCCN(CC)CC)[C@]2(C)[C@H](C)CC[C@]3(CCC(=O)[C@H]32)[C@@H](C)[C@@H]1O [TIAMULIN] | 15.2 | 11.4 | 2 (≈ 4.05 µM) | 2 (≈ 4.05 µM) | 18.3 | 18.3 | 15.6 | 16.5 | 16.4 | 0.5 (≈ 1.01 µM) | 2 (≈ 4.05 µM) | 12.3 | 14.5 | 17.6 | 11.1 | 16.5
7 | C=C[C@]1(C)C[C@@H](OC(=O)CSC(C)(C)CNC(=O)[C@H](N)C(C)C)[C@]2(C)[C@H](C)CC[C@]3(CCC(=O)[C@H]32)[C@@H](C)[C@@H]1O [VALNEMULIN] | 19.5 | 14.5 | 0.5 (≈ 0.885 µM) | 0.5 (≈ 0.885 µM) | 25.8 | 24.5 | 25.9 | 20.4 | 27.5 | 0.125 (≈ 0.221 µM) | 0.5 (≈ 0.885 µM) | 15.8 | 22.6 | 22.9 | 12.8 | 23.7
